Consider seven compounds from ChEMBL document CHEMBL1155416, “Ethacrynic acid analogues lacking the alpha,beta-unsaturated carbonyl unit--potential anti-metastatic drugs” (2010).

Holding throughout (assay type): functional
One test relates to MCF7/AZ. Briefly: (§1) Antimigration against human MCF7/AZ cells at 10 to 25 uM after 24 hrs by wound healing assay. The method, boiled down: (§2)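 Confluent MCF-7/AZ monolayers were washed twice with PBS and scratched to leave a gap of about 1500 μm, then imaged. Medium with or without compound was added, at concentrations chosen from the 24 h MTT assay. After 24 h of migration the wound was imaged again and compared with the first image. Migration was expressed as migratory velocity (μm/h).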

Test [1] is described as follows: Cytotoxicity against human MCF7/AZ cells assessed as reduction of cell viability after 24 hrs by MTT assay. An outline of the steps:
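MCF-7/AZ cells were seeded at 1.5 × 10^4 cells/well in medium with 5% FBS and penicillin/streptomycin, then grown 24 h at 37 C under 5% CO2. They were exposed 24 h to eight concentrations (1, 5, 10, 20, 40, 60, 80, 100 μM). Part of the medium was removed before adding MTT, and OD was read. Mean OD came from three independent experiments. OD80/IC20 (20% viability loss) was read from the graphs.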
In general terms: Formazan colour is commonly taken as a measure of viable cells.

Test [2] can be described thus: as §1. The method, boiled down:
as §2

The structures appear in SMILES notation. The source made the active and inactive calls. No cut-off for these calls is given here.

For the compound `CCC(=O)c1ccc(OCC(=O)O)cc1C`, the inhibition entry in the test on MCF7/AZ is “inactive”. Moreover, the IC20 (in general, the concentration at which the effect reaches the 20% level) in test [1] was 10 µM.

For the compound `CCC(=O)c1ccc(OCC(=O)O)cc1OC`, in test [2], the “inhibition (INH)” value is 29%. In addition, the IC20 in test [1] is greater than 100 µM.

`CCC(=O)c1ccc(OCC(=O)O)c(C)c1`: the inhibition result with MCF7/AZ is “inactive”. The IC20 in test [1] was 20 µM.

With `CCC(=O)c1ccc(OCC(=O)O)cc1`, the inhibition result in the test with MCF7/AZ is “inactive”. For the same compound, the IC20 in test [1] was found to be 25 µM.

In the case of `CCC(=O)c1cc(OC)c(OCC(=O)O)c(OC)c1`, the “inhibition (INH)” value in test [2] is on record as 52%. Moreover, in test [1], the IC20 was greater than 100 µM.

Regarding `C=C(CC)C(=O)c1ccc(OCC(=O)O)c(Cl)c1Cl` [ETHACRYNIC ACID], the inhibition result with MCF7/AZ is “inactive”. For the same compound, the IC20 in test [1] was greater than 100 µM.

In the case of `CCC(=O)c1ccc(OCC(=O)O)c(OC)c1`, the “inhibition (INH)” value in test [2] was 38%. Further, in test [1], the IC20 is greater than 100 µM.
